Screening data as filed in PubChem.
In the library only some 1.6% were active in any assay of this set; here they are far more common.
Rev-erbA mod – modulators of Rev-erb alpha DNA binding, primary screen, biochemical, FITC-DNA, fluorescence polarization, uHTS. Nuclear receptor subfamily 1 group D member 1 (Homo sapiens), P20393. Rev-erbα–FITC-DNA binding, 90 min. activity, % at 10 µM. 0.79% of 370,000 active. AID 1259318, 2017;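 active = activity above about 14%, limit read from the data; passing the limit was not always enough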;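 note: 0% = DMSO wells with 35 nM protein and 100% = DMSO wells with 750 nM protein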
Target sequence (P20393 whole entry, looked up): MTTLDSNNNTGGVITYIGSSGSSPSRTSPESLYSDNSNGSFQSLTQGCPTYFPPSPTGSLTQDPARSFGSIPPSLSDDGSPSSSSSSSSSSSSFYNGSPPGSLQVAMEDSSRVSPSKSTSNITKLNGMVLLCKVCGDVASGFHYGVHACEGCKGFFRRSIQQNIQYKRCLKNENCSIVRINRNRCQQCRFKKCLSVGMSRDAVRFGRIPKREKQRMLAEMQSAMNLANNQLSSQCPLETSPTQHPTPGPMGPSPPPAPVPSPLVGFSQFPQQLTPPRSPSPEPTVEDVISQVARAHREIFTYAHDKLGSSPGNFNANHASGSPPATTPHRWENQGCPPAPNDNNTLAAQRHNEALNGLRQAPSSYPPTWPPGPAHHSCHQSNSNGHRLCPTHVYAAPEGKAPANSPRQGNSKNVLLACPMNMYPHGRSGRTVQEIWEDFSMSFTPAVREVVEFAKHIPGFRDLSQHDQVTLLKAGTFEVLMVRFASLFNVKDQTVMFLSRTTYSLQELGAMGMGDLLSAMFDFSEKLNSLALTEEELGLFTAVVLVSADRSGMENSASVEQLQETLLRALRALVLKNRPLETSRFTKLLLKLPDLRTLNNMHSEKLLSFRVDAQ
PKA-R2B activ – activators of PKA-R2B holoenzyme, primary screen, biochemical, fluorescence polarization, Cy5-IP20, human | cAMP-dependent protein kinase catalytic subunit beta (Homo sapiens) + cAMP-dependent … | PKA-R2B holoenzyme dissociation; R2B truncated from residue 108, S112A mutant; 0% DMSO only, 100% 113 µM cGMP | 0.079% of 340,000 active | AID 504700, 2011 | activation, % at 11.4 µM;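 active = activation above a cutoff set at the mean over all compounds plus 3 SD, cut at about 18% in these data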;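 note: higher means more holoenzyme dissociation and a rise in polarization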
PG9 binder – binders of HIV-1 gp120 antibody PG9, primary screen, biochemical, TR-FRET; HIV-1 gp120 / PG9 antibody interaction; TR-FRET gp120-PG9 antibody binding; inhibition, % at 6.7 µM; 0.43% of 360,000 active; in the data active = inhibition above about 8.5%
NR2E3 ag-1 – inhibitors of NR2E3-RetCOR corepressor binding, primary screen, NR2E3 agonist project, biochemical, TR-FRET, GST-NR2E3, biotin-RetCOR; Photoreceptor-specific nuclear receptor (Homo sapiens), Q9Y5X4; 1536-well; inhibition of corepressor binding, % at 4.78 µM; 0.12% of 320,000 active; AID 2300, 2010;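 active = percent inhibition above the cutoff of mean plus 3 SD of all tested compounds, set per screening campaign, cut at about 20% in these data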;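 note: 0% = DMSO wells and 100% = biotin wells as full block of FRET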
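Material: NR2E3–RetCOR corepressor complex / Incubation: Compound–protein incubation for 5 h at 4 °C / Dosing: compound at 4.8 µM, single dose / Detection: time-resolved FRET / Benchmarks: high control biotin, low control 0.6% DMSO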
NR2E3 ag-2 – NR2E3 agonists in two-hybrid cells, primary screen, cell-based, luminescence, CHO-S, Gal4-NCOR/VP16-NR2E3 | inhibition of corepressor binding, % at 3.98 µM | AID 602229, 2012 | 0.35% of 360,000 active | luciferase;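 active = inhibition above the mean of all tested compounds plus 3 SD, cut at about 70% in these data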;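 note: 0% = DMSO with NR2E3 transfected cells and 100% = cells lacking NR2E3 construct; higher means lower luciferase signal from less NR2E3 corepressor binding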
PKA-R1A act – activators of PKA-R1A holoenzyme, primary screen, biochemical, fluorescence polarization, Cy5-IP20, bovine R1A, mouse PKAc | cAMP-dependent protein kinase type I-alpha regulatory subunit (Bos taurus) + … | PKA-R1A dissociation; scaled: DMSO 0%, 113 µM cGMP 100% | activation, % at 11.4 µM | 0.083% of 340,000 active | AID 504707, 2011;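 active = percent activation above the mean of all tested compounds plus 3 SD, cut at about 19% in these data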;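 note: higher means more PKAc released from R1A so a rise in polarization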
PG9 bind confirm – binders of anti-gp120 antibody PG9, confirmation, biochemical, TR-FRET | shares compounds with PG9 binder | TR-FRET PG9 antibody binding | inhibition, % at 6.7 µM | 90% of 1,500 active; in the data active = inhibition above about 9%
PGV04 Ab binding – binders of control antibody PGV04, counter-screen for PG9 antibody binder project, biochemical, TR-FRET, distinct HIV envelope site; TR-FRET PGV04 antibody-gp120 binding; 95% of 1,500 active; AID 651604, 2012; inhibition, % at 6.7 µM; shares compounds with PG9 binder; in the data active = inhibition above about 9.5%
PG9 binder DR – small-molecule binders of antibody PG9, dose response, biochemical, TR-FRET, HIV-1 gp120 antibody. 95 tested, under 10 active. TR-FRET PG9 antibody-gp120 binding inhibition. IC50, µM. shares compounds with PG9 binder; in the data active = IC50 below about 10 µM
PGV04 DR counter – binders of control antibody PGV04, dose response, counter-screen for PG9 antibody binder project, biochemical, TR-FRET, distinct HIV envelope site; shares compounds with PG9 binder; TR-FRET binding to control antibody PGV04; IC50, µM; 20% of 95 active; AID 651937, 2012
PG126 binding DR – binders of control antibody PG126, dose response, counter-screen for PG9 antibody binder project, biochemical, TR-FRET, distinct HIV envelope site; AID 651939, 2012; 20% of 95 active; shares compounds with PG9 binder; IC50, µM; TR-FRET binding to antibody PG126, counterscreen
* = called active by the depositor. Cut-off read from the data, not from the text of the source, unless noted: active = IC50 below about 9 µM; inactive = the rest.

How did CC(=NNC(=S)N(Cc1ccccn1)Cc1ccccn1)c1cnccn1 do in these assays?
Rev-erbA mod: -8.3; PKA-R2B activ: 11.7; PG9 binder: 1.8; NR2E3 ag-2: -24.2; PKA-R1A act: -9.8

What do the screens show for `COC(=O)[C@]12C[C@H](CC(=O)NCC3CCCCC3)C(=O)N(Cc3ccc(Cl)cc3Cl)C1=C[C@H](C(C)C)O[C@@H]2C1CC1`?
Rev-erbA mod: -6.9

How did COC(=O)[C@]12C[C@H](CC(=O)NCc3ccc(OC)c(OC)c3)C(=O)N(Cc3ccc(Cl)cc3Cl)C1=C[C@H](COCc1ccccc1)O[C@@H]2C do in these assays?
Rev-erbA mod: 1.1

How did CCCn1c(/C=C/c2cc[n+](C)cc2)nc2ccccc21 do in these assays?
Rev-erbA mod: -6.7; PKA-R2B activ: -2.4; PG9 binder: 10.2*; NR2E3 ag-1: 2.9; NR2E3 ag-2: -11.5; PKA-R1A act: -3.7; PG9 bind confirm: 13.0*; PGV04 Ab binding: 15.3*

How did Cc1nnc(NC(=O)c2oc3ccccc3c2C)s1 do in these assays?
Rev-erbA mod: -4.0; PKA-R2B activ: 1.6; PG9 binder: 0.2; NR2E3 ag-1: 6.0; NR2E3 ag-2: -125.3; PKA-R1A act: 5.7

How did Fc1cccc(-c2n[nH]c(=S)n2-c2ccccc2)c1 do in these assays?
Rev-erbA mod: 8.1; PKA-R2B activ: -7.0; PG9 binder: 15.1*; NR2E3 ag-1: 14.5; NR2E3 ag-2: 2.1; PKA-R1A act: 11.3; PG9 bind confirm: 4.0; PGV04 Ab binding: 9.5*

What do the screens show for `CCOC(=O)[C@@]12CN(C(=O)OC(C)(C)C)CC=C1N(Cc1ccc(OC)cc1)C(=O)[C@H]2CC(=O)NCCc1ccccc1OC`?
Rev-erbA mod: -0.8

Results for CN(Cc1ccccc1)C(=O)OCc1cn(Cc2ccccc2)nn1 ?
Rev-erbA mod: 0.3

What do the screens show for `Cc1ccc(C(=O)Nc2cccc(C(F)(F)F)c2)cc1NC(=O)c1csc(-c2ccncc2)n1`?
PKA-R2B activ: -7.9; NR2E3 ag-1: 2.5; NR2E3 ag-2: -24.0; PKA-R1A act: -5.7

How did COc1ccc(S(=O)(=O)NNC(=O)c2cc3c4ccccc4n(C)c3s2)cc1 do in these assays?
Rev-erbA mod: 1.5; PKA-R2B activ: -11.5; PG9 binder: 17.8*; NR2E3 ag-1: -0.7; NR2E3 ag-2: -8.9; PKA-R1A act: -10.8; PG9 bind confirm: 18.9*; PGV04 Ab binding: 30.6*

How did COc1ccc(OC)c(S(=O)(=O)n2c(CN3CCOCC3)nc3ccccc32)c1 do in these assays?
Rev-erbA mod: -2.0

What do the screens show for `CO[C@H]([C@H](C)/C=C/N(C)C=O)[C@@H](C)C(=O)CC[C@H](C)[C@H](O)[C@H](C)[C@H]1OC(=O)/C=C/C(C)=C/C[C@H](O)C[C@@H]2C=CC[C@@H](C[C@H](OC)[C@@]3(CO3)[C@@H](OC)C[C@@H](OC)[C@@H]1C)O2`?
Rev-erbA mod: -3.4

Results for CCOC(=O)c1cnc2c(Cl)cc(Cl)cc2c1NCCOCCO ?
Rev-erbA mod: -2.9; PKA-R2B activ: -15.8; PG9 binder: 13.0*; NR2E3 ag-1: 3.6; NR2E3 ag-2: -8.0; PKA-R1A act: -0.9; PG9 bind confirm: 9.7*; PGV04 Ab binding: 12.1*

What do the screens show for `O=C(Nc1ccccc1C(=O)Nc1ccccc1)c1ccccc1F`?
Rev-erbA mod: 14.7; PKA-R2B activ: -11.5; PG9 binder: 21.2*; NR2E3 ag-1: -6.0; NR2E3 ag-2: -1.8; PKA-R1A act: -5.9; PG9 bind confirm: 21.1*; PGV04 Ab binding: 27.7*

What do the screens show for `Cc1ccc(S(=O)(=O)C(NC(=O)c2ccccc2)=C(Cl)Cl)cc1`?
Rev-erbA mod: 5.8; PKA-R2B activ: 5.8; PG9 binder: -0.7; NR2E3 ag-1: 0.1; NR2E3 ag-2: 21.7; PKA-R1A act: 2.9

Results for Cc1ccc(C)c(Cn2c(=O)n(CCC(=O)NCc3ccco3)c(=O)c3sccc32)c1 ?
Rev-erbA mod: 1.2; PKA-R2B activ: -12.3; PG9 binder: 11.7*; NR2E3 ag-1: -0.9; NR2E3 ag-2: 0.4; PKA-R1A act: -3.5; PG9 bind confirm: 13.2*; PGV04 Ab binding: 17.6*

What do the screens show for `O=C(NC1CCCC1)C1C2C=CC3(CN(Cc4cccs4)C(=O)C13)O2` (configuration not stated)?
Rev-erbA mod: -0.5; PKA-R2B activ: 1.9; PG9 binder: 28.8*; NR2E3 ag-1: 0.1; NR2E3 ag-2: 13.9; PKA-R1A act: 0.5; PG9 bind confirm: 8.5; PGV04 Ab binding: 9.2

What do the screens show for `Cc1cc2ccccc2n1CCNC(=O)C1CCCCC1`?
Rev-erbA mod: 3.7; PKA-R2B activ: -0.4; PG9 binder: 10.7*; NR2E3 ag-1: -3.1; NR2E3 ag-2: -45.0; PKA-R1A act: -8.1; PG9 bind confirm: 8.5; PGV04 Ab binding: 8.2; PG9 binder DR: inactive; PGV04 DR counter: inactive; PG126 binding DR: inactive
